Screens from PubChem BioAssay.
Sampled rows, rich in hits. Any-hit rate of the full collection: about 5.3%.
CSC inhib – cancer stem cell inhibition. cancer stem cell-like cells viability, luminescence. inhibition, % at 7.5 µM. hit rate 1.1% among 300,000; in the data active = inhibition above about 75%; inconclusive = no clear call, values can overlap the other calls; tested in HMLE shEcad cells
NALP3 yeast inh – NALP3 inhibition in yeast | Yeast reconstituted NLRP3/ASC/caspase-1, beta-gal luminescence, 24 h | inhibition, % at 10 µM | hit rate 0.39% among 330,000 | AID 2825;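 active = inhibition of 50% or more; inactive = inhibition below 50%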;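 note: plate controls were induced DMSO wells for no effect and uninduced yeast grown without galactose for full effect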
Calb FLC – C. albicans growth modulation with fluconazole; growth inhibition, % (concentration not given with the values); C. albicans CaCi-2 (fluconazole-resistant clinical isolate) + fluconazole, Alamar Blue growth, 48 h; AID 1979; hit rate 0.57% among 300,000;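 active = growth inhibition above about 58% in most replicates, limit read from the data, passing the limit was not always enough; inconclusive = exactly half the replicates above a set limit; inactive = most replicates below a set limit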;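 note: all wells also contain fluconazole at 8 µg/ml as a sub-toxic cotreatment; 0% = median of DMSO wells and 100% = median of geldanamycin control wells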
T cruzi inh – blocks replication of Trypanosoma cruzi | hit rate 1.4% among 300,000 | T. cruzi beta-gal in NIH3T3, luminescence, 90 h | inhibition, % (concentration not given with the values) | AID 1885;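 active = mean inhibition across valid replicates above about 55%, limit read from the data; inconclusive = mean below that limit but half or more replicates reach it; inactive = mean below it, under half of replicates reach it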;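 note: signal also drops with host cell toxicity which is not excluded here; 0% = plate median of DMSO wells and 100% = zero luminescence signal; higher percent means less beta-gal luminescence so fewer parasites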
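System – NIH/3T3 host cells with β-galactosidase reporter T. cruzi · Doses – single 50 nL compound addition per well in DMSO · Reagent – 5000 T. cruzi trypomastigotes/well · Medium – Low-serum DMEM with 2% FBS · Timing – ≥90 h infection period, 3 h prior cell attachment · Evaluation – parasite load inhibition, % · Technique – GalScreen luminescence, 60 min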
Beta apoptosis – beta cell apoptosis inhibition; hit rate 0.8% among 300,000; INS-1E cytokine-induced death, ATP luminescence, 48 h; percent of positive-control rescue, neutral wells zero; protection from apoptosis, % (no concentration beside the values);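 active = Every replicate reaches about 75%, or at least half do and their mean reaches it too, limit read from the data; inconclusive = At least half of replicates reach the limit but their mean does not; inactive = Under half of replicates reach the limit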;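 note: 0% = cytokine-treated negative control wells and 100% = positive control rescue; higher means more ATP so stronger rescue from cytokine killing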
Mdm2 MdmX PPI – human Mdm2/MdmX binding inhibition; O15151+Q00987; SaOS-2 split-luciferase Mdm2/MdmX complementation, luminescence; inhibition, % at 8 µM; hit rate 3% among 330,000; AID 485346;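 active = inhibition of at least 50% at 8 µM in the primary screen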
Target sequence (O15151 whole entry, looked up): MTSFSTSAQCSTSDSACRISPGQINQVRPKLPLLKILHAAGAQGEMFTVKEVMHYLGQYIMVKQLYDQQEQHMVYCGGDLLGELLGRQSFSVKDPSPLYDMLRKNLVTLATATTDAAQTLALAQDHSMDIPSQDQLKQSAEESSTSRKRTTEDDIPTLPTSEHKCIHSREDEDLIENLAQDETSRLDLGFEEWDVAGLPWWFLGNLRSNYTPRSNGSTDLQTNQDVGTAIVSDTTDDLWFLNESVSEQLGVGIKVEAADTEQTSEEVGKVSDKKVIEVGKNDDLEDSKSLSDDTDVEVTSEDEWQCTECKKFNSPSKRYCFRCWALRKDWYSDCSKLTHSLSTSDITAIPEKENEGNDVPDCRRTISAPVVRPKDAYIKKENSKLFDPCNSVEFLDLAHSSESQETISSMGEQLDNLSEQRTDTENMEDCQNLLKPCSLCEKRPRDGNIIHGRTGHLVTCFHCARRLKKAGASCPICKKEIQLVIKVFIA
Target sequence (Q00987 whole entry, looked up): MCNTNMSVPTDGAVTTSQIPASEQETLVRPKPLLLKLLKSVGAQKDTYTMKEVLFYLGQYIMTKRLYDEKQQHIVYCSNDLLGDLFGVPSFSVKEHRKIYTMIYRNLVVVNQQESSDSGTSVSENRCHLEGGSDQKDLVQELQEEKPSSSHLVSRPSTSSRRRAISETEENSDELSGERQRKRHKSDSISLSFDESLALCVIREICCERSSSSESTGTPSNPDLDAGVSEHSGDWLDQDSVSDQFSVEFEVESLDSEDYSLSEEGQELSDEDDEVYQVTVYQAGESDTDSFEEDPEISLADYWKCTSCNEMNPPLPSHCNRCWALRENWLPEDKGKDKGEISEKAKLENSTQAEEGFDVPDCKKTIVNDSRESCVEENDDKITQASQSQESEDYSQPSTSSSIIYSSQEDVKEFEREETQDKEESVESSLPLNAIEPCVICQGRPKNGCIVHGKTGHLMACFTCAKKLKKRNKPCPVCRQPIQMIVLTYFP
Mdm2 MdmX conf – confirmation of human Mdm2/MdmX interaction inhibitors; AID 489028; hit rate 55% among 10,000; Mdm2-MdmX binding, luminescent assay; shares compounds with Mdm2 MdmX PPI; inhibition, % at 8 µM; in the data active = inhibition above about 40%
Full FLuc ctr – counter-screen for Mdm2/MdmX inhibitors: full-length luciferase; shares compounds with Mdm2 MdmX PPI; SaOS-2 full-length luciferase counterscreen, luminescence; inhibition, % at 8 µM; hit rate 77% among 6,200; AID 504607;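 active = mean inhibition at 8 µM reaching about 37%, which flags the compound as non-specific, limit read from the data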;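 note: p53-null SaOS-2 cells with luciferase driven by a doxycycline-inducible promoter; compound on cells about two nights before reading with doxycycline added after day one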
Numbers without * were called inactive; u = inconclusive; x = not tested or not shown.

SMILES | CSC inhib | NALP3 yeast inh | Calb FLC | T cruzi inh | Beta apoptosis | Mdm2 MdmX PPI | Mdm2 MdmX conf | Full FLuc ctr
COc1ccc(NC(=O)c2cc3nc(-c4ccccc4)cc(-c4ccccc4)n3n2)c(OC)c1 | x | -3 | 9 | -12 | 10 | 64* | 5 | x
CCC(=O)Nc1nc(C)c(-c2csc(Nc3ccc(C(=O)O)cc3)n2)s1 | x | -8 | -1 | -7 | x | 20 | x | x
O=C1N(c2ccccc2C(F)(F)F)O[C@@]1(c1ccccc1)C1CCCCC1 | 74 | 20 | x | x | -9 | 87* | 50* | 52*
COc1cccc(N2CCN(S(=O)(=O)c3cc4c(cc3C)N(C)CCO4)CC2)c1 | 19 | 2 | 2 | 5 | 0 | 17 | x | x
CCCC[C@@H]1C[C@H]1[C@@H](NC(=O)c1ccccc1)c1ccccc1C(F)(F)F | 17 | 10 | 7 | -10 | -5 | 17 | x | x
O=C(CN1CCC(C(O)(c2ccccc2)c2ccccc2)CC1)Nc1cc(Cl)ccc1Cl | -4 | 10 | 9 | 55* | 5 | 54* | 45* | 86*
FC(F)(F)c1nnc2c(Sc3ccccc3)nc3ccccc3n12 | 10 | -11 | u | 8 | -29 | 68* | 23 | x
COc1cc(NC(=O)c2ccc(C)cc2C)ccc1NC(=O)c1cc2ccccc2o1 | 1 | 6 | 2 | -22 | 41 | 84* | 62* | 39*
CCN1CCN(C(CNS(=O)(=O)c2ccc(C)cc2)c2cccnc2)CC1 (centres undefined) | -5 | 17 | -8 | 22 | x | 4 | x | x
CC(C)(C)OC(=O)C(C(=O)OC(C)(C)C)c1ccc(Cl)nn1 | -5 | 27 | u | -27 | -5 | 18 | x | x
CCN1C(=NCC(C)C)N[C@@H](c2cccc(C(F)(F)F)c2)C(C(=O)OC)=C1C | 6 | 9 | -3 | 8 | 8 | 57* | 33 | 60*
O=C(Cn1c(=O)oc2cc(S(=O)(=O)N3CCCC3)ccc21)NCc1ccc(F)cc1 | -2 | -4 | 1 | -9 | -1 | 15 | x | x
CCCOc1ccccc1NC(=O)CC1Nc2ccccc2NC1=O (centres undefined) | -5 | 6 | 11 | -6 | 1 | 19 | x | x
Nc1ccc(-c2nc(-c3ccccc3)nc3ccccc23)cc1 | 40 | 14 | -4 | 5 | -3 | 0 | x | x
CN=C1c2cc3cc(OC)ccc3n2CCN1Cc1ccccc1 | x | x | 2 | 12 | x | x | x | x
O=C(COC(=O)c1c2c(nc3ccccc13)CCN(Cc1ccccc1)C2)Nc1c(F)cccc1F | 14 | -17 | 0 | 43 | -1 | 72* | 68* | 76*
COc1ccc2nc(NC(=O)CSc3nnc(C)s3)sc2c1 | -9 | -20 | -6 | 1 | -6 | 80* | -22 | x
CCOC(=O)C1CCN(C(=O)c2c(C)oc3c2C(=O)c2ccccc2C3=O)CC1 | 60 | 27 | -4 | 48 | 102* | 58* | 45* | 67*
COc1cccc(NC(=O)Nc2nnc(-c3ccccc3SCc3ccccc3)s2)c1 | 0 | 17 | -12 | x | 34 | 53* | 33 | x
Cc1cc(Br)ccc1NC(=O)CNC(=O)c1ccc(-n2cncn2)c([N+](=O)[O-])c1 | -12 | 10 | 7 | -3 | x | 13 | x | x
Cc1nc2cc(NCc3ccc(Cl)cc3)ccc2n1C | -18 | 5 | -10 | 17 | x | -138 | x | x
CCCCCc1ccc(OCCCC[n+]2ccccc2)c(CCCCC)c1 | 2 | 15 | 100* | 49 | 87* | 87* | 77* | 25
COc1ccc(C(=O)CN2C(=O)c3ccccc3S2(=O)=O)cc1 | -5 | 18 | 1 | -5 | 0 | 94* | 95* | 26
OCCNc1nc(Nc2cccc(O)c2)nc2ccccc12 | -6 | -7 | 5 | 3 | 2 | 20 | x | x
COc1ccc(CNC(=O)CSc2nc(-c3ccccc3)cc(-c3cccs3)c2C#N)cc1 | 1 | 19 | u | -5 | 19 | 63* | -4 | x
SMILES | CSC inhib | NALP3 yeast inh | Calb FLC | T cruzi inh | Beta apoptosis | Mdm2 MdmX PPI | Mdm2 MdmX conf | Full FLuc ctr
CCOC(=O)C(C)Oc1cccc2c(=O)n(CC(=O)NCc3ccccc3)ccc12 (centres undefined) | 43 | -1 | 5 | 17 | 13 | 66* | 50* | 67*
N/C(=N\OC(=O)c1ccccc1Cl)c1ccccc1 | -9 | -1 | -3 | 1 | -2 | -288 | x | x
C=C[C@H](CC(C)C)N(Cc1ccccc1)S(=O)(=O)N(Cc1ccc(OC)cc1)[C@H](C=C)CC(C)C | 5 | 11 | x | x | 115* | 58* | 0 | x
CC[C@@H]1CC=C[C@H]2[C@H]1C(=O)N(Cc1ccccc1)[C@H]2c1ccoc1 | 86* | 8 | 7 | 42 | 6 | 69* | 9 | x
CN1CCN(C(=O)CCCN2C(=O)/C(=C/c3ccccc3)SC2=S)CC1 | 40 | 8 | 13 | 9 | -47 | 52* | 34 | 31
COc1ccc(-n2c(=S)[nH]c3cc(C(=O)N(C)Cc4ccccc4)ccc3c2=O)cc1 | -14 | 11 | 3 | 12 | 4 | 11 | x | x
CC[C@]1(c2ccccc2OC)ON(c2ccccc2C(F)(F)F)C1=O | 59 | 36 | x | x | 87* | 90* | 84* | 35
Cc1ccc(OCCNC(=O)c2cc(=O)[nH]c3ccccc23)cc1 | -1 | 8 | -3 | -13 | x | -3 | x | x
CCOC(=O)c1ccc(S(=O)(=O)N2CCN(CC(O)COc3ccc(C#N)cc3)CC2)cc1 (centres undefined) | -9 | 13 | 5 | -9 | -1 | -16 | x | x
Cc1ccc(-c2ccc3c(c2)S(=O)(=O)c2ccccc2C3=O)cc1 | -11 | 19 | -1 | -22 | -2 | -16 | x | x
Cn1c(=O)c2c(SCc3cccc(C(F)(F)F)c3)nc(-c3ccco3)nc2n(C)c1=O | 13 | 0 | 4 | 12 | 4 | 83* | -9 | x
COc1cc(NC(=O)c2ccc(Cl)cc2Cl)ccc1-c1cc2ccccc2oc1=O | 4 | 0 | 4 | -9 | 8 | 57* | 26 | x
COc1cc(-c2cc(-c3ccccc3)nc(SCC(=O)Nc3nccs3)c2C#N)cc(OC)c1OC | -2 | 17 | -28 | 55* | 13 | 51* | 26 | x
Nc1nc2ccc(C(=O)NC3CCCCC3)cc2s1 | 11 | 15 | 3 | -13 | 1 | -1 | x | x
CC(=O)c1cccc(NC(=O)CSc2nc3ccccc3c(=O)n2CCCN2CCOCC2)c1 | -2 | -1 | x | x | -2 | 0 | x | x
O=C(OC(C(=O)NC1CCCCC1)c1ccccn1)c1cccs1 (centres undefined) | -7 | 5 | -3 | -11 | -1 | 14 | x | x
Cc1ccc(NC(=O)CCCN2C(=O)/C(=C/C=C/c3ccccc3)SC2=S)cc1 | 13 | 22 | 10 | 3 | -4 | 57* | 41* | 47*
O=C(CN1C(=O)C2CC=CCC2C1=O)Nc1nc2ccc(F)cc2s1 (centres undefined) | -3 | 3 | -5 | -10 | -3 | 6 | x | x
